Read-outs that look alike come from different tables or passages of the source.
How the values were obtained:
[1] = target: T1, PfPK5 (Plasmodium falciparum, UniProt P61075); conditions: read-out: PfPK5 IC50; cited from earlier work
[2] = target: T1, PfPK5; conditions: read-out: PfPK5 Kd; cited from earlier work
[3] = system: P. falciparum Dd2 asexual blood stage parasites; test: P. falciparum Dd2 asexual blood stage inhibition; type: cell-based, Plasmodium falciparum; conditions: read-out: blood stage parasite EC50, dose-response
How it was run: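 Asexual blood-stage P. falciparum Dd2 cultured with test compound in O-positive human blood for 72 h at 37 °C under 93% N2, 4% CO2, 3% O2, with 0.2% DMSO final. Nuclei then stained with SYBR Green I and fluorescence read. Data normalised to DMSO, with artesunate as positive control.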

[4] = system: HuH7 cells; type: cell-based, human
[5] = target: T1, PfPK5; test: KINOMEscan active-site-directed competition binding assay, PfPK5; conditions: read-out: PfPK5 Kd(app), determined in duplicate, 0–30 μM

T1 sequence (P61075 whole entry): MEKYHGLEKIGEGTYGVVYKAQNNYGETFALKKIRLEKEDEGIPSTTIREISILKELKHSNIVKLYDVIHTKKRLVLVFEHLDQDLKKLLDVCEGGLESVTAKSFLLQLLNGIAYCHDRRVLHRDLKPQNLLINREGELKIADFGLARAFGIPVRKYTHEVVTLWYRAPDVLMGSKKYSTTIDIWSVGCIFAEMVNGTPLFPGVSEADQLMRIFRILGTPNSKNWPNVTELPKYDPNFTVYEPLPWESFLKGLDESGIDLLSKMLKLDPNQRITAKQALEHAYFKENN

O=C1Nc2ccccc2/C1=C1/Nc2ccccc2/C1=N\O [indirubin-3´-monoxime]
IC50 [1]: 6 µM

CC(C)[C@H](CO)Nc1nc(Nc2cccc(Cl)c2)c2ncn(C(C)C)c2n1 [Purvalanol A, purvalanol A]
IC50 [1]: 8 µM

Nc1nc(Nc2ccc(S(N)(=O)=O)cc2)nn1C(=S)Nc1c(F)cccc1F [Compound 1a]
Kd [2]: 0.32 µM
EC50 [3]: 0.14 µM
EC50 [4]: 67 µM
Kd [5]: 0.37 µM

— publication PMC6436633 (ChemMedChem, 2018)
